High-throughput results from PubChem.
M1 antag: M1 muscarinic receptor (rat) antagonism; P08482; CHO-M1 cells, Fluo-4 calcium, ACh EC80 antagonist mode; active compounds read low; B-score at 10 µM; actives 3.4% (n = 64,000);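 active = calcium fluorescence response, raw or row-and-column corrected B-score, differing from the plate sample mean either way at a set confidence level, mostly lower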
RORA act: activates the human nuclear receptor RORA; CHO-K1 Gal4-RORA LBD luciferase reporter, luminescence; percent increase over mock-subtracted basal signal; activation, % at 10 µM; actives 1.5% (n = 65,000);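 active = activation above the mean of all tested compounds plus 3 SD, cut at about 49% in these data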
SF-1 act: activators of human nuclear receptor SF-1. Q13285. CHO-K1 Gal4-SF-1 LBD luciferase reporter; % increase over DMSO SF-1-specific signal. activation, % at 10 µM. actives 1.9% (n = 65,000);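 active = activation above the mean activation of all tested compounds plus 3 SD, cut at about 50% in these data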
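Test system: CHO-K1 cells co-transfected with Gal4 DBD–human SF-1 LBD, 5xGal4 luciferase reporter. Quantity: 4,000 cells per well. Compound: 10 µM only. Incubation: compound added 1 h post-seeding, 20 h exposure at 37 °C, 5% CO2. Detection: SteadyLite luciferase luminescence. Replication: one test per compound.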
M1 ag: activates the M1 muscarinic receptor; CHO-M1 cells, Fluo-4 calcium fluorescence, agonist mode; active compounds read high; B-score at 10 µM; actives 3% (n = 64,000); AID 626;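 active = fluorescence rise, raw or as B-score row- and column-corrected plate score, outside the 99.7% band of its plate's samples, either direction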
D1 mod: allosteric modulators of human D1 dopamine receptor; HEK293 D1, CRE-luciferase, dopamine EC30 potentiation; actives deviate in either direction; B-score at 10 µM; actives 5.9% (n = 58,000); AID 641;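 active = luminescence count or its row- and column-corrected plate score outside the 99.7% band of the plate's sample wells, on either side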
Target sequence (P21728 whole entry, looked up): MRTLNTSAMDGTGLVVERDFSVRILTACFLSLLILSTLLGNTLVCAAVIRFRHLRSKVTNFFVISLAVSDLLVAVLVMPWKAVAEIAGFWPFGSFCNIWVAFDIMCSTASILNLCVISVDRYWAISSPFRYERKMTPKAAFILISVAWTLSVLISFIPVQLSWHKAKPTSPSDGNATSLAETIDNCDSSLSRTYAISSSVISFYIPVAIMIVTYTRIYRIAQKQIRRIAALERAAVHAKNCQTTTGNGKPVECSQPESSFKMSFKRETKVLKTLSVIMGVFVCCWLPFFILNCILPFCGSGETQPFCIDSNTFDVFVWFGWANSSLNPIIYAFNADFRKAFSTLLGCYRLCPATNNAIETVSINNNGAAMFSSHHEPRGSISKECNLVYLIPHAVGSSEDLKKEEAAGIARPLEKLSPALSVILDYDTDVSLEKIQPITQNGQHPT
mHtt clearance: compounds clearing mutant huntingtin protein; HeLa Exon1htt(103Q)mCFP, aggregate imaging; zero = plate's median compound well; inhibition, % at 1.5 µM; actives 0.42% (n = 47,000); AID 853;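 active = inhibition of aggregate fluorescence above about 70%, also judged a hit by eye on the cell image, limit read from the data, passing the limit was not always enough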;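 note: cells exposed to compound for three days before fixation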
Numbers stand for hits. A selection: hits, their analogues and other compounds. The true share with any hit is near 11%.

Cc1cc(C)c2nc(Nc3nc(C)cc(=O)[nH]3)nc(C)c2c1 was read as M1 antag inactive, RORA act inactive, SF-1 act inactive, M1 ag inactive and D1 mod -3.64.
Screening COc1ccccc1C(=O)Nc1sc2c(c1C(=O)NCc1ccco1)CCCC2 returned mHtt clearance inactive.
COc1ccc(CCNC(=O)c2cc(-c3ccccc3OC)on2)cc1OC was read as M1 antag inactive, RORA act inactive, SF-1 act inactive, M1 ag inactive, D1 mod inactive and mHtt clearance inactive.
Cc1onc(-c2ccccc2Cl)c1C(=O)NCc1ccccn1 was read as M1 antag inactive, RORA act inactive, SF-1 act inactive, M1 ag inactive and D1 mod inactive.
`Cc1cc(N2CCCCC2)n2nc(C)c(-c3ccccc3)c2n1` gave M1 antag inactive, RORA act inactive, SF-1 act inactive, M1 ag inactive, D1 mod inactive and mHtt clearance inactive.
For Cc1cc(C)c2c(CC(=O)Nc3nccs3)coc2c1 the results were M1 antag inactive, RORA act inactive, SF-1 act inactive, M1 ag inactive and D1 mod inactive.
Screening CC(=O)Nc1ccc(-c2cn3ccsc3n2)cc1 returned M1 antag inactive, RORA act inactive, SF-1 act inactive, M1 ag inactive and D1 mod inactive.
For Cc1cc(N2C(=O)C3CC=CC(C)C3C2=O)no1 (centres undefined) the results were mHtt clearance inactive.
For CCOc1ccc(OCc2ccc(C(=O)O)o2)cc1 the results were RORA act inactive, SF-1 act inactive, D1 mod -5.11 and mHtt clearance inactive.
Screening CCOC(=O)c1cc2sc(C)cc2n1CC(=O)NCCc1ccccc1 returned M1 antag inactive, RORA act inactive, SF-1 act inactive, M1 ag inactive and D1 mod inactive.
`Cc1cc2ncn(/N=C/c3cc(Br)ccc3O)c2cc1C` gave M1 antag inactive, RORA act inactive, SF-1 act inactive, M1 ag inactive, D1 mod inactive and mHtt clearance inactive.
Screening CCOc1ccc(OCc2cccc(C(=O)N3CCOCC3)c2)cc1 returned M1 antag inactive, RORA act inactive, SF-1 act inactive, M1 ag inactive and D1 mod -6.7.
Screening CCCCn1nc(-c2ccccc2)c2nc3ccccc3nc21 returned mHtt clearance 73.9.
For N#Cc1cn(-c2ccccc2)nc1-c1ccc2c(c1)OCCO2 the results were RORA act 61.7, SF-1 act 55.4 and D1 mod inactive.
Screening COc1ccc(-n2ncc3c(NCc4ccccn4)ncnc32)cc1 returned M1 antag inactive, RORA act inactive, SF-1 act 56.4, M1 ag inactive and D1 mod inactive.
For COc1ccc(-c2noc(-c3cccc(Cl)c3)n2)cc1OC the results were M1 antag inactive, RORA act inactive, SF-1 act inactive, M1 ag inactive and D1 mod inactive.
CC1(C)Cc2c(sc(/N=C/N3CCCC3)c2C#N)C(C)(C)N1 was read as mHtt clearance inactive.
Screening Cc1cc(=O)n(C)c(=O)n1CC(=O)N1CCCCCC1 returned M1 antag inactive, RORA act inactive, SF-1 act inactive, M1 ag inactive and D1 mod inactive.
Screening C=CCNC(=S)N/N=C(\C)c1ccccn1 returned mHtt clearance inactive.
For CCOC(=O)c1cnc(SCC(=O)c2ccccc2)nc1N the results were M1 antag inactive, RORA act 58.6, SF-1 act inactive, M1 ag inactive and D1 mod inactive.
Screening CCC(C)C(=O)Nc1nc(C)c(-c2csc(Nc3cc(Cl)ccc3OC)n2)s1 (centres undefined) returned mHtt clearance 71.9.
`Cn1c(=O)c2cc(S(=O)(=O)NCCC(=O)NCCC3=CCCCC3)ccc2n(C)c1=O` gave M1 antag inactive, RORA act inactive, SF-1 act inactive, M1 ag inactive and D1 mod inactive.
Screening Cc1cccc(NC(=O)C2CCCN2S(=O)(=O)c2cccc3cccnc23)c1 (centres undefined) returned M1 antag 0.736, RORA act inactive, SF-1 act inactive, M1 ag inactive, D1 mod inactive and mHtt clearance inactive.
CCC1Sc2ccccc2N(CC(=O)NCc2ccc3c(c2)OCO3)C1=O (centres undefined) was read as M1 antag inactive, RORA act inactive, SF-1 act inactive, M1 ag inactive and D1 mod -2.63.
Screening Cc1ccc(O)c(/C=N/NC(=O)C2=NNC(c3ccccc3)(c3ccccc3)C2)c1 returned mHtt clearance 71.1.
O=C(NCc1cccs1)c1cc(-c2cccs2)on1 was read as M1 antag inactive, RORA act 83.2, SF-1 act 52.9, M1 ag inactive, D1 mod inactive and mHtt clearance inactive.
Oc1ccccc1C1=Nc2nc3ccccc3n2C(c2ccccc2)C1 (centres undefined) was read as M1 antag inactive, RORA act 80.8, SF-1 act inactive, M1 ag inactive, D1 mod inactive and mHtt clearance inactive.
For CCOC(=O)C(CO)(NC(C)=O)C(=O)OCC the results were M1 antag 1.3, RORA act inactive, SF-1 act inactive, M1 ag inactive, D1 mod inactive and mHtt clearance inactive.
CCOC(=O)C1CCCN(Cc2cc(Br)ccc2OC)C1 (centres undefined) was read as RORA act inactive, SF-1 act inactive and D1 mod inactive.
`O=C1OC(N2CCN(Cc3ccccc3)CC2)c2ccccc21` (centres undefined) gave M1 antag inactive, RORA act 69, SF-1 act inactive, M1 ag inactive, D1 mod inactive and mHtt clearance inactive.
Screening Cc1ccc(OCC(=O)Nc2ccc(N3CCOCC3)cc2)cc1 returned M1 antag inactive, RORA act inactive, SF-1 act inactive, M1 ag inactive, D1 mod inactive and mHtt clearance inactive.
CC1(C)CC(=O)C2=C(C1)Nc1ccccc1N=C2 was read as M1 antag inactive, RORA act inactive, SF-1 act 57.7 and M1 ag inactive.
For O=C1CC(C2CCCO2)C(=O)N1c1ccccc1 (centres undefined) the results were mHtt clearance inactive.
O=C(O)CCc1ccc(-c2ccc(Cl)cc2)n1CC(=O)O was read as M1 antag inactive, RORA act inactive, SF-1 act inactive, M1 ag inactive, D1 mod -3.68 and mHtt clearance inactive.
Screening CCOC(=O)c1[nH]c(C)c(/C(O)=C2\C(=O)C(=O)N(CCN(C)C)C2c2ccco2)c1C (centres undefined) returned M1 antag -2.3, RORA act inactive, SF-1 act inactive, M1 ag inactive and D1 mod inactive.
